Experimental data published in ChEMBL document CHEMBL1124865, “Synthesis and biological evaluation of a series of parenteral 3'-quaternary ammonium cephalosporins” (J Med Chem, 1990).
In brackets after ≈: the same amount, converted by molar mass.

Legend:
[1] = system: Escherichia coli; assay: In vitro relative hydrolysis rate against Escherichia coli IIIa; assay type: functional
Outline: (§1)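 Spectrophotometric hydrolysis at 265 nm, substrate exposed to partially purified cell-free β-lactamase preparations; rate expressed as percentage of the cephaloridine rate.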

[2] = system: Enterobacter cloacae; assay: In vitro relative hydrolysis rate against Enterobacter Ia; assay type: functional; outline: as §1
[3] = system: Enterobacter cloacae; assay: Antibacterial activity against Enterobacter cloacae 265A; assay type: functional
[4] = system: Escherichia coli; assay: Antibacterial activity against Escherichia coli EC14; assay type: functional; details: Escherichia coli; read-out: MIC
[5] = system: Enterobacter cloacae; assay: Antibacterial activity against Enterobacter cloacae EB5; assay type: functional
[6] = system: Escherichia coli; assay: Antibacterial activity against Escherichia coli TEM; assay type: functional
[7] = system: Klebsiella pneumoniae; assay: microbe, parasite or virus in culture; assay type: functional
[8] = system: Klebsiella pneumoniae; assay: Antibacterial activity against Klebsiella pneumoniae X26; assay type: functional; details: Klebsiella pneumoniae; read-out: MIC
[9] = system: Klebsiella pneumoniae; assay: In vitro relative hydrolysis rate against Klebsiella IV; assay type: functional; outline: as §1
[10] = system: Pseudomonas aeruginosa; assay: In vivo efficacy against Pseudomonas aeruginosa infected mice treated at 1 hr and 5 hr post infection; assay type: functional
[11] = system: Staphylococcus aureus; assay: In vivo efficacy against Staphylococcus aureus infected mice treated at 1 hr and 5 hr post infection; assay type: functional
[12] = system: Escherichia coli; assay: In vivo efficacy against Escherichia coli infected mice treated at 1 hr and 5 hr post infection; assay type: functional
[13] = system: Escherichia coli; assay: In vivo efficacy against Escherichia coli infections in mice; assay type: functional; details: Escherichia coli; read-out: MIC
[14] = system: Pseudomonas aeruginosa; assay: In vivo efficacy against Pseudomonas aeruginosa infections in mice; assay type: functional
[15] = system: Staphylococcus aureus; assay: In vivo efficacy against Staphylococcus aureus infections in mice; assay type: functional
[16] = system: Pseudomonas aeruginosa; assay: In vitro relative hydrolysis rate against Pseudomonas Id; assay type: functional; outline: as §1
[17] = system: Pseudomonas aeruginosa; assay: Antibacterial activity against Pseudomonas aeruginosa X528; assay type: functional
[18] = system: Pseudomonas aeruginosa; assay: Antibacterial activity against Pseudomonas aeruginosa PS18; assay type: functional
[19] = system: Staphylococcus aureus; assay: Antibacterial activity against penicillin G resistance Staphylococcus aureus; assay type: functional
[20] = system: Staphylococcus aureus; assay: Antibacterial activity against penicillin G susceptible Staphylococcus aureus; assay type: functional
[21] = system: Streptococcus pneumoniae; assay: Antibacterial activity against Streptococcus pneumoniae; assay type: functional
[22] = system: Serratia marcescens; assay: Antibacterial activity against Serratia marcescens SE3; assay type: functional
[23] = system: Staphylococcus aureus; assay: In vitro relative hydrolysis rate against Staphylococcus aureus; assay type: functional; outline: as §1
[24] = system: Streptococcus pyogenes; assay: Antibacterial activity against Streptococcus pyogenes; assay type: functional
[25] = system: Enterococcus faecium; assay: Antibacterial activity against Enterococcus faecium; assay type: functional; details: Enterococcus faecium; read-out: MIC
[26] = Terminal half life in dogs at the dose of 60 mg/kg.; assay type: ADME, organism-based, Canis lupus familiaris; design: dose 60 mg/kg; details: dog, in vivo
Outline: (§2)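 Overnight-fasted female mongrel dogs with a Foley bladder catheter; bolus into the cephalic vein. Plasma and urine collected before dosing and over 24 h after. Antibacterial activity measured by microbiological assay.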

[27] = system: Canis familiaris; assay: Percent of dose in dogs urine at the dose of 60 mg/kg.; assay type: functional, Canis lupus familiaris; outline: as §2
[28] = species: Cavia porcellus; assay: In vitro relative anticholinergic potential in isolated guinea pig trachea; assay type: functional
Outline: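 Guinea pig trachea in Krebs' solution at 37.5 °C, 95% O2/5% CO2, pH 7.4, 2 g resting tension. Cumulative carbachol log dose-response curve (3-fold steps) run before and 30 min after adding antagonist at 1 mM. […] Tukey test on log2 dose ratios.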

[29] = In vitro dose required for anticholinergic activity in isolated guinea pig trachea; assay type: functional
[30] = Enterobacter cloacae, read-out: MIC
[31] = Escherichia coli, read-out: MIC
[32] = Klebsiella pneumoniae, read-out: MIC
[33] = Pseudomonas aeruginosa, read-out: ED50
[34] = Staphylococcus aureus, read-out: ED50
[35] = Escherichia coli, read-out: ED50
[36] = Pseudomonas aeruginosa, read-out: MIC
[37] = Staphylococcus aureus, read-out: MIC
[38] = Streptococcus pneumoniae, read-out: MIC
[39] = Serratia marcescens, read-out: MIC
[40] = Streptococcus pyogenes, read-out: MIC

Row | SMILES | Hydrolysis rate [1] | Hydrolysis rate [2] | MIC [3, 30] [mg/L] | MIC [4] [mg/L] | MIC [5, 30] [mg/L] | MIC [6, 31] [mg/L] | MIC [7, 32] [mg/L] | MIC [8] [mg/L] | Hydrolysis rate [9] | MIC [13] [mg/L] | MIC [17, 36] [mg/L] | MIC [18, 36] [mg/L] | MIC [19, 37] [mg/L] | MIC [20, 37] [mg/L] | MIC [21, 38] [mg/L] | MIC [22, 39] [mg/L] | MIC [24, 40] [mg/L] | MIC [25] [mg/L] | half-life [26] [h] | Percent of dose recovered in urine [27] [%] | other results
1 | CO/N=C(\C(=O)N[C@@H]1C(=O)N2C(C(=O)[O-])=C(C[n+]3cccc4ccccc43)CS[C@H]12)c1csc(N)n1 | 0.2 | 0.1 | 4 (≈ 7.63 µM) | 0.03 (≈ 0.0572 µM) | 0.125 (≈ 0.238 µM) | 0.015 (≈ 0.0286 µM) | 2 (≈ 3.81 µM) | 0.015 (≈ 0.0286 µM) | 0.8 | 0.03 (≈ 0.0572 µM) | 2 (≈ 3.81 µM) | 4 (≈ 7.63 µM) | 1 (≈ 1.91 µM) | 0.5 (≈ 0.953 µM) | 0.015 (≈ 0.0286 µM) | 0.125 (≈ 0.238 µM) | 0.015 (≈ 0.0286 µM) | 128 (≈ 244 µM) | – | – | ED50 [10, 33]: 9.5 mg/kg; ED50 [11, 34]: 0.4 mg/kg; ED50 [12, 35]: 0.04 mg/kg; MIC [14, 36]: 8 mg/L (≈ 15.3 µM); MIC [15, 37]: 0.5 mg/L (≈ 0.953 µM); Hydrolysis rate [16]: 0.1; Hydrolysis rate [23]: 8.4
2 | CO/N=C(\C(=O)N[C@@H]1C(=O)N2C(C(=O)[O-])=C(C[n+]3ccc4sc(C(=O)O)cc4c3)CS[C@H]12)c1csc(N)n1 | – | – | 32 (≈ 55.7 µM) | < 0.008 | 0.06 (≈ 0.104 µM) | 0.03 (≈ 0.0522 µM) | 4 (≈ 6.96 µM) | < 0.008 | – | – | 2 (≈ 3.48 µM) | 8 (≈ 13.9 µM) | 16 (≈ 27.8 µM) | 2 (≈ 3.48 µM) | < 0.008 | 0.06 (≈ 0.104 µM) | < 0.008 | > 128 | 1.5 | 98 | RAP [28]: 2; Dose ratio [29]: 1.52
3 | CO/N=C(\C(=O)N[C@@H]1C(=O)N2C(C(=O)[O-])=C(C[n+]3ccc4occc4c3)CS[C@H]12)c1csc(N)n1 | – | – | 4 (≈ 7.77 µM) | 0.015 (≈ 0.0292 µM) | 0.06 (≈ 0.117 µM) | 0.03 (≈ 0.0583 µM) | 4 (≈ 7.77 µM) | 0.015 (≈ 0.0292 µM) | – | 0.015 (≈ 0.0292 µM) | 1 (≈ 1.94 µM) | 2 (≈ 3.89 µM) | 4 (≈ 7.77 µM) | 0.5 (≈ 0.972 µM) | < 0.008 | 0.03 (≈ 0.0583 µM) | < 0.008 | > 128 | 1.33 | 94 | ED50 [10, 33]: 18 mg/kg; ED50 [11, 34]: < 0.6 mg/kg; ED50 [12, 35]: < 0.6 mg/kg; MIC [14, 36]: 4 mg/L (≈ 7.77 µM); MIC [15, 37]: 1 mg/L (≈ 1.94 µM)
4 | CO/N=C(\C(=O)N[C@@H]1C(=O)N2C(C(=O)[O-])=C(C[n+]3ccc(CC(=O)NO)cc3)CS[C@H]12)c1csc(N)n1 (stereo in doubt; 9) | 0.1 | 0.2 | – | 0.03 (≈ 0.0548 µM) | – | – | – | 0.03 (≈ 0.0548 µM) | 1.2 | 0.03 (≈ 0.0548 µM) | – | – | – | – | – | – | – | 128 (≈ 234 µM) | – | – | MIC [3]: 32 mg/L (≈ 58.4 µM); MIC [5]: 0.25 mg/L (≈ 0.457 µM); MIC [6]: 0.03 mg/L (≈ 0.0548 µM); MIC [7]: 4 mg/L (≈ 7.3 µM); ED50 [10]: 39 mg/kg; ED50 [11]: 1 mg/kg; ED50 [12]: <0.3 mg/kg; MIC [14]: 16 mg/L (≈ 29.2 µM); MIC [15]: 1 mg/L (≈ 1.83 µM); Hydrolysis rate [16]: 0.1; MIC [17]: 8 mg/L (≈ 14.6 µM); MIC [18]: 4 mg/L (≈ 7.3 µM); MIC [19]: 4 mg/L (≈ 7.3 µM); MIC [20]: 2 mg/L (≈ 3.65 µM); MIC [21]: 0.03 mg/L (≈ 0.0548 µM); MIC [22]: 0.125 mg/L (≈ 0.228 µM); Hydrolysis rate [23]: 6.9; MIC [24]: 0.03 mg/L (≈ 0.0548 µM)
5 | CO/N=C(\C(=O)N[C@@H]1C(=O)N2C(C(=O)[O-])=C(C[n+]3ccc4sc(C)cc4c3)CS[C@H]12)c1csc(N)n1 | – | – | 4 (≈ 7.34 µM) | 0.015 (≈ 0.0275 µM) | 0.06 (≈ 0.11 µM) | 0.015 (≈ 0.0275 µM) | 1 (≈ 1.84 µM) | < 0.008 | – | – | 2 (≈ 3.67 µM) | 8 (≈ 14.7 µM) | 4 (≈ 7.34 µM) | 0.5 (≈ 0.918 µM) | < 0.008 | 0.06 (≈ 0.11 µM) | < 0.008 | > 128 | 1.67 | 64 | –
6 | CO/N=C(\C(=O)N[C@@H]1C(=O)N2C(C(=O)[O-])=C(C[n+]3cccc4occc43)CS[C@H]12)c1csc(N)n1 | – | – | 4 (≈ 7.77 µM) | 0.06 (≈ 0.117 µM) | 0.5 (≈ 0.972 µM) | 0.06 (≈ 0.117 µM) | 8 (≈ 15.5 µM) | 0.06 (≈ 0.117 µM) | – | – | 4 (≈ 7.77 µM) | 8 (≈ 15.5 µM) | 4 (≈ 7.77 µM) | 0.5 (≈ 0.972 µM) | 0.06 (≈ 0.117 µM) | 0.25 (≈ 0.486 µM) | 0.06 (≈ 0.117 µM) | 32 (≈ 62.2 µM) | 1.67 | 78 | –
7 | CO/N=C(\C(=O)N[C@@H]1C(=O)N2C(C(=O)[O-])=C(C[n+]3cccc4c(N)cccc43)CS[C@H]12)c1csc(N)n1 | 0.7 | 1.1 | 8 (≈ 14.8 µM) | 0.015 (≈ 0.0278 µM) | 0.06 (≈ 0.111 µM) | 0.015 (≈ 0.0278 µM) | 2 (≈ 3.71 µM) | 0.015 (≈ 0.0278 µM) | 6.8 | 0.03 (≈ 0.0556 µM) | 2 (≈ 3.71 µM) | 2 (≈ 3.71 µM) | 2 (≈ 3.71 µM) | 1 (≈ 1.85 µM) | 0.015 (≈ 0.0278 µM) | 0.06 (≈ 0.111 µM) | < 0.008 | 128 (≈ 237 µM) | – | – | ED50 [10, 33]: 6 mg/kg; ED50 [11, 34]: 0.2 mg/kg; ED50 [12, 35]: < 0.03 mg/kg; MIC [14, 36]: 2 mg/L (≈ 3.71 µM); MIC [15, 37]: 0.5 mg/L (≈ 0.927 µM); Hydrolysis rate [16]: 0.6; Hydrolysis rate [23]: 0.2
